The source of these data is ChEMBL document CHEMBL1143369, “Guanidine and 2-aminoimidazoline aromatic derivatives as alpha2-adrenoceptor ligands: searching for structure-activity relationships” (J Med Chem, 2009).

Active and inactive are the calls of the source. The rule behind the calls is not given here.

In experiment [1] the target is T1, Adrenergic receptor alpha-2 (Homo sapiens) (UniProt P08913+P18825+P18089). Briefly: Intrinsic activity at alpha2 adrenoceptor in human cortical membrane at 0.0001 to 1000 uM after 2 hrs by [35S]GTPgammaS binding assay relative to UK-14304. In kind it is functional, cell membranes. Summed up:
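Human postmortem PFC membranes (40 µg protein) incubated 2 h at 30 °C with 0.5 nM [35S]GTPγS in buffer of EGTA, MgCl2, 100 mM NaCl, GDP and Tris-HCl pH 7.4. Compound tested at 8 concentrations (10^-10 to 10^-3 M). Bound label collected by GF/C filtration.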

Experiment [2] has as its target T2, Adrenergic receptor alpha-2 (Homo sapiens, UniProt P08913+P18825+P18089).
T2 sequence (P08913 whole entry): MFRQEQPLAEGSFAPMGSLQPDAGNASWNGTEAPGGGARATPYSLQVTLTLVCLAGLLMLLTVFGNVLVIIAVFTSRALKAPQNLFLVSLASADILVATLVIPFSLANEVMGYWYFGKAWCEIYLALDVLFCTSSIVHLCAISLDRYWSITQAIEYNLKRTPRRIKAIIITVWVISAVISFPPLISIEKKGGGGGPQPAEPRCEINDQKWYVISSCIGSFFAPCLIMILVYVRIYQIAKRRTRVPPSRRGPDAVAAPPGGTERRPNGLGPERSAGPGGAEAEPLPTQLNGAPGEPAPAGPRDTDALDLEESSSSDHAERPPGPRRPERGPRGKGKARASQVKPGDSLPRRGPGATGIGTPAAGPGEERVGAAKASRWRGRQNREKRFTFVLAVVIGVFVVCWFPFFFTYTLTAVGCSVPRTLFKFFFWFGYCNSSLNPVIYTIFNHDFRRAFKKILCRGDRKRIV
T2 sequence (P18825 whole entry): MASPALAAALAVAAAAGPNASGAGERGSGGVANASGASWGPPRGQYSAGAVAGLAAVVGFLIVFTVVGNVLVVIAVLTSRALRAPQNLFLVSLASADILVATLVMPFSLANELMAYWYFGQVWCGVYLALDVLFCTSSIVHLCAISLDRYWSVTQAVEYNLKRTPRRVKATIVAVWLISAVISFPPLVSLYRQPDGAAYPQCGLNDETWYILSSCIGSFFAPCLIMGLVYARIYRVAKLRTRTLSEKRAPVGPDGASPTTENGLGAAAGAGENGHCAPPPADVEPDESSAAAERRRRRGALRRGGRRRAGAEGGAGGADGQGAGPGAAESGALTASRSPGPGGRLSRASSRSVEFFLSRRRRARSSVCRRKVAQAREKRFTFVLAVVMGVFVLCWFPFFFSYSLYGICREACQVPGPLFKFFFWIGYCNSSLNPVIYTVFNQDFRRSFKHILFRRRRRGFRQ
T2 sequence (P18089 whole entry): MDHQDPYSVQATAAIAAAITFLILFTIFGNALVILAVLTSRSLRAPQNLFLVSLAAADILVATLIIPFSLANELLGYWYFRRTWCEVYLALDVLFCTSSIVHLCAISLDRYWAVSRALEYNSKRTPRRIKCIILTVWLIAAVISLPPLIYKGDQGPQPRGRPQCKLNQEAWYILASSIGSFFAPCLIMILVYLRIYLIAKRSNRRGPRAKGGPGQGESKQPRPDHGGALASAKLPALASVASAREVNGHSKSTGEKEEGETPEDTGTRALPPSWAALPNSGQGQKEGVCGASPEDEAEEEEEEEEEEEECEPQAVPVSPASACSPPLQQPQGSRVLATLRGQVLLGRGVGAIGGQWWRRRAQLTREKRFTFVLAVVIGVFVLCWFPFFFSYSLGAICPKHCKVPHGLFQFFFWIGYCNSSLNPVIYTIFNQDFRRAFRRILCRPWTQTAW
Briefly: Displacement of [3H]RX821002 from alpha2 adrenoceptor in human prefrontal cortex neural membrane after 30 mins by liquid scintillation spectrometry. It is filed as tissue-based.

The target in experiment [3] is T2, Adrenergic receptor alpha-2. Briefly: Agonist activity at alpha2 adrenoceptor in human cortical membrane after 2 hrs by [35S]GTPgammaS binding assay. It is filed as functional, cell membranes. (GTPγS resists hydrolysis and so accumulates on activated G proteins.)
Experiment [4] concerns Rattus norvegicus. In words: Antidepressant activity in Sprague-Dawley rat assessed as increase in extracellular noradrenaline level in prefrontal cortex at 1 uM administered locally by microdialysis measured after every 70 mins by HPLC. It is filed as functional, organism-based. Summed up: (§1)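 Male Sprague-Dawley rats (250-300 g), freely moving, with a PFC probe implanted under chloral hydrate 20-24 h earlier. Perfused with aCSF pH 7.4 at 1 µL/min. Drug dissolved in aCSF and reverse-dialysed for 70 min at each step of 1, 10 and 100 µM. Dialysate sampled every 35 min, NA measured by HPLC with amperometric detection at +650 mV. Values are % of mean of 3 basal samples, ANOVA versus aCSF controls.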

The subject of experiment [5] is Rattus norvegicus. Briefly: Antidepressant activity in Sprague-Dawley rat assessed as increase in extracellular noradrenaline level in prefrontal cortex at 1 to 100 uM administered locally by microdialysis measured after every 70 mins by HPLC. In kind it is functional. Summed up:
as §1

Experiment [6] concerns Rattus norvegicus. In words: Antidepressant activity in Sprague-Dawley rat assessed as increase in extracellular noradrenaline level in prefrontal cortex at 100 uM administered locally by microdialysis measured after every 70 mins by HPLC. In kind it is functional. Summed up: as §1
For experiment [7], the target named is T1, Adrenergic receptor alpha-2 (Homo sapiens). In words: Antagonist activity at alpha2 adrenoceptor in human prefrontal cortex neural membrane at 10 uM assessed as rightwards shift in UK-14304 EC50 by [35S]GTPgammaS binding assay. It is filed as functional, tissue-based. Summed up:
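Human postmortem prefrontal cortex P2 membranes (40 µg protein) incubated 120 min at 30 °C with shaking in 0.5 nM [35S]GTPγS, 1 mM EGTA, 3 mM MgCl2, 100 mM NaCl, GDP, Tris-HCl pH 7.4. Nonspecific binding with 10 µM unlabeled GTPγS.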

The subject of experiment [8] is Rattus norvegicus. Briefly: Antidepressant activity in Sprague-Dawley rat assessed as increase in extracellular noradrenaline level in prefrontal cortex at 10 mg/kg, ip […] by HPLC. As to conditions: route intraperitoneal. It is filed as functional.

A word on the Emax: it is the size of the effect at its maximum, as opposed to the concentration needed. As usually defined, the pKi is −log10 of the Ki, conventionally taken in molar units. Read a high pKi as a low Ki. Broadly, the EC50 is the concentration at which the effect is half-maximal. Read a low EC50 as higher potency in that assay. Consider `CNc1ccc(NC2=NCCN2)cc1`, for which the Emax in experiment [1] was 98%. The compound further yielded a pKi in experiment [2] of 7.27. The EC50 in experiment [3] stood at 61.4 µM.
`CNc1ccc(NC(=N)N)cc1` registered an Emax in experiment [1] of 87%. Further, the pKi in experiment [2] was found to be 6.95. This compound gave an EC50 in experiment [3] of 82.3 µM.
For `COC1(C2=NCCN2)COc2ccccc2O1` (centres undefined), in the experiment on Rattus norvegicus [4], the outcome was Active. Besides, the Emax in the experiment on Rattus norvegicus [5] turned out to be 290%. In experiment [2], the pKi is given as 9.04.
Turning to `CCN(C)c1ccc(NC(=N)N)cc1`, the Emax in experiment [1] was 92%. The compound further registered a pKi in experiment [2] of 7.12. Also, in experiment [3], the EC50 stood at 16.2 µM.
`CCC(CC)c1ccc(NC(=N)N)cc1`: in experiment [1], the Emax was 89%. The EC50 in experiment [3] came out at 38.7 µM.
Compound `CCNc1ccc(NC2=NCCN2)cc1` gave an Emax in experiment [1] of 95%. In experiment [2], this compound displayed a pKi of 6.75. Also, the EC50 in experiment [3] came to 59.3 µM.
Consider `CCNc1ccc(NC(=N)N)cc1`, for which the Emax in the experiment on Rattus norvegicus [6] is 304%. In addition, the outcome in experiment [7] was Active. Besides, the Activity with Rattus norvegicus [8] turned out to be 161%. Also, in experiment [2], the pKi came out at 6.58.
As to `CCN(C)c1ccc(NC2=NCCN2)cc1`, the Emax in experiment [1] turned out to be 103%. In experiment [2], this compound yielded a negative logarithm of the Ki (pKi) of 7.38. Moreover, the EC50 in experiment [3] is 1.9 µM.
